TAAR1 antag = human TAAR1 antagonists, primary screen, Fluo-8 calcium fluorescence, CHO RD-HGA16 cells; antagonist; hit rate 1.5% among 360,000; Trace amine-associated receptor 1 (Homo sapiens), Q96RJ0; inhibition, % at 3 µM;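 active = inhibition above a per-plate cutoff, the mean inhibition of test compounds on that plate plus 3 SD, cut at about 49% in these data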;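 note: 0% = DMSO plus EC80 beta-PEA response and 100% = DMSO alone without agonist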
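Test system – hTAAR1-expressing CHO RD-HGA16 cells, Gα16-coupled · Also added – β-PEA at EC80 concentration, post-compound challenge · Compound – 3 µM, single point · Incubation – dye loading 75 min at 37 °C, then 30 min room temperature · Measured by – Fluo-8 intracellular calcium dye fluorescence, real-time kinetic reads · Benchmarks – vehicle and agonist controls · Replicates – singlicate, one well per test compound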
OXTR agonist = human OXTR agonists, primary screen, fluorescence, CHO-OTR cells, Fluo-8 calcium. hit rate 0.32% among 320,000. Fluo-8 calcium fluorescence; normalized: DMSO 0%, oxytocin 100%. activation, % at 3 µM;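 active = activation above the mean of all tested compounds plus 3 SD, cutoff set per screening run, cut at about 20% in these data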;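 note: peak over basal fluorescence ratio from a 100 s FLIPR kinetic read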
OXTR potentiate = human OXTR potentiators, primary screen, fluorescence, CHO-OTR cells, Fluo-8 calcium. Oxytocin receptor (Homo sapiens), P30559. Fluo-8 calcium fluorescence, potentiator mode; 0% = oxytocin EC15, 100% = EC100. activation, % at 3 µM. hit rate 0.061% among 320,000. AID 2445, 2010;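 active = activation above that plate's cutoff, the mean activation of tested compounds plus 3 SD, cut at about 6.6% in these data, passing the limit was not always enough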;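 note: 100% uses oxytocin at 75 nM as the full agonist control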
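System: human OTR in CHO cells / Also added: sub-maximal oxytocin, roughly EC15 / Control set: EC15 oxytocin low, 75 nM oxytocin high / Schedule: 6 min compound pre-incubation at room temperature, 100 s kinetic read / Compound: single-point 3.0 µM / Replication: singlicate / Technique: Fluo-8 calcium dye fluorescence / Read-out basis: % activation of max/min ratio relative to oxytocin controls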
TAAR1 ag = human TAAR1 agonists, primary screen, Fluo-8 calcium fluorescence, CHO RD-HGA16 cells. hit rate 0.99% among 360,000. Trace amine-associated receptor 1 (Homo sapiens), Q96RJ0. activation, % at 3 µM. AID 624467, 2012. vehicle wells 0%, saturating PEA agonist 100%;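 active = activation above the mean activation of all test compounds in the run plus 3 SD, cut at about 38% in these data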
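Test system: RD-HGA16 (CHO) cells co-expressing Gα16 and hTAAR1 | Doses: Single dose, 3 µM | Schedule: 17-24 h seeding, 75 min 37 °C dye, 30 min RT | Evaluation: % activation from peak over basal fluorescence ratio, DMSO-to-PEA scaled | Technique: Kinetic Fluo-8 calcium fluorescence | Benchmarks: Low control DMSO, high control PEA (EC100)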
V1R ag counter = agonists of human V1a receptor, primary screen, counter-screen for OXTR agonist project, fluorescence, CHO-V1R cells; Fluo-8 calcium fluorescence, agonist mode; 0% DMSO, 100% 3 nM vasopressin; activation, % at 3 µM; hit rate 0.25% among 320,000;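 active = activation above the mean activation of all tested compounds plus 3 SD, per screening run, cut at about 20% in these data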;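 note: signal is peak over basal fluorescence ratio across a 100 second FLIPR read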
Target sequence (P37288 whole entry, looked up): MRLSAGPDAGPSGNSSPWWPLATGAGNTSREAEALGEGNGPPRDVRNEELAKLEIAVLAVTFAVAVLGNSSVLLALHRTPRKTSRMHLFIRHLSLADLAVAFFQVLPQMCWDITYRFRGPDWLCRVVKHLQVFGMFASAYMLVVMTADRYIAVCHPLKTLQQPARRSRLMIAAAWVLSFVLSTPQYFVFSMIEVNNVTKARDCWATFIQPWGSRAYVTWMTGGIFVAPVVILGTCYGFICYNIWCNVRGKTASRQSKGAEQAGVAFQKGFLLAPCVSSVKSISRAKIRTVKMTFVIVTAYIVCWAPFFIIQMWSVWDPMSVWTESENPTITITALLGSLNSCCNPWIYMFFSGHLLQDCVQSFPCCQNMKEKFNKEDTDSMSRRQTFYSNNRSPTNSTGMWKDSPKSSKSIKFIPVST
The depositor's hits bear a star. The list is not random: actives were taken first. Their share in the collection is about 2.3%.

How did CC(=O)c1c(C)[nH]c(C(=O)COC(=O)CN2C(=O)C3CCCCC3C2=O)c1C (centres undefined) do in these assays?
TAAR1 antag: 1.6; OXTR agonist: 3.0; OXTR potentiate: -11.8; TAAR1 ag: 13.0; V1R ag counter: 3.6

Results for Brc1ccc(CSc2ccc3nnc(-c4ccccn4)n3n2)cc1 ?
TAAR1 antag: 38.5; OXTR agonist: -0.1; OXTR potentiate: -6.7; TAAR1 ag: 4.8; V1R ag counter: 0.4

What do the screens show for `O=C(COc1ccccc1)Nc1cccc(-c2ccc(N3CCOCC3)nn2)c1`?
TAAR1 antag: 49.0*; OXTR agonist: 0.4; OXTR potentiate: 1.3; TAAR1 ag: 10.4; V1R ag counter: 0.2

What do the screens show for `CCCCN1CC(COCc2ccccc2)Oc2cccc(Sc3ccc(OC)c(OC)c3)c2S1(=O)=O` (centres undefined)?
TAAR1 antag: -18.5; TAAR1 ag: 2.1

What do the screens show for `O=C(CSc1nnc(Cc2csc(Nc3cccc(Cl)c3)n2)o1)N1CCc2ccccc21`?
TAAR1 antag: 51.5*; OXTR agonist: -1.9; OXTR potentiate: -12.0; TAAR1 ag: 1.1; V1R ag counter: 2.2

Results for Cc1nc2ccccc2c(=O)n1-c1cccc(NC(=O)c2cccs2)c1 ?
TAAR1 antag: -28.1; OXTR agonist: -1.6; OXTR potentiate: 0.1; TAAR1 ag: -1.2; V1R ag counter: -1.4

Results for CCN(Cc1ccccc1)S(=O)(=O)c1ccc(C(=O)N(CCCN(C)C)c2nc3c(F)cccc3s2)cc1 ?
TAAR1 antag: 21.2; OXTR agonist: 1.8; OXTR potentiate: -10.8; TAAR1 ag: 14.5; V1R ag counter: 0.5

How did CC(C)(C)c1ccc(NC(=O)Nc2ccc(F)cc2)cc1 do in these assays?
TAAR1 antag: 94.0*; OXTR agonist: 8.6; OXTR potentiate: -14.2; TAAR1 ag: 12.4; V1R ag counter: 10.7

Results for COCCCn1cc(CN2CC(N3CCN(C)CC3)CS2(=O)=O)nn1 (centres undefined) ?
TAAR1 antag: -4.9; TAAR1 ag: 0.5

Results for C[C@H](CO)N1C[C@H](C)[C@@H](CN(C)Cc2ccc3c(c2)OCO3)Oc2cc(Br)ccc2S1(=O)=O ?
TAAR1 antag: 50.0*; TAAR1 ag: 1.4

What do the screens show for `NC(c1csc(Nc2nncc3ccccc23)n1)c1ccccc1Cl` (centres undefined)?
TAAR1 antag: 39.9; TAAR1 ag: 50.5*

How did O=S(=O)(c1ccccc1)N1CCCc2nc(-c3ccc(F)cc3)ccc21 do in these assays?
TAAR1 antag: 36.8; TAAR1 ag: 5.0

Results for O=c1[nH]c(=S)[nH]c2nc(-c3ccccc3)cnc12 ?
TAAR1 antag: -15.3; OXTR agonist: -2.4; OXTR potentiate: -0.6; TAAR1 ag: -1.0; V1R ag counter: -0.2

What do the screens show for `O=C(CSc1ccc(F)cc1)N1CCC(c2nc3ccccc3s2)CC1`?
TAAR1 antag: 51.5*; OXTR agonist: 12.7; OXTR potentiate: -17.3; TAAR1 ag: 14.0; V1R ag counter: 8.8

How did O=C(NCCc1ccccc1)c1cc(-c2ccc3c(c2)OCO3)on1 do in these assays?
TAAR1 antag: 11.4; OXTR agonist: -0.7; OXTR potentiate: -5.5; TAAR1 ag: 38.5*; V1R ag counter: -0.9

How did COc1cc([N+](=O)[O-])ccc1NC(=O)CCCOc1cccc(C)c1 do in these assays?
TAAR1 antag: 105.7*; OXTR agonist: -2.6; OXTR potentiate: -7.0; TAAR1 ag: 1.1; V1R ag counter: 0.4

Results for COc1cc(OC)cc(C(=O)Nc2nc(CC(=O)NCc3ccc(F)cc3)cs2)c1 ?
TAAR1 antag: 50.5*; OXTR agonist: -1.7; OXTR potentiate: 3.7; TAAR1 ag: 8.3; V1R ag counter: -1.2

What do the screens show for `CCOc1ccc(-c2cc(C(=O)Nc3ccc4c(c3)OCCO4)c3ccccc3n2)cc1`?
TAAR1 antag: 67.5*; OXTR agonist: -0.7; OXTR potentiate: -3.7; TAAR1 ag: 13.7; V1R ag counter: 0.7

What do the screens show for `CC(C)c1cc(-c2cc(C(=O)NCc3ccccc3)on2)nc(NCC2CC2)n1`?
TAAR1 antag: 77.0*; OXTR agonist: 30.6*; OXTR potentiate: -18.2; TAAR1 ag: 68.2*; V1R ag counter: 35.3*

What do the screens show for `CCCCN(C)C(=O)c1sc(=O)n(Cc2ccc(Cl)c(Cl)c2)c1C`?
TAAR1 antag: 9.0; TAAR1 ag: -1.8

Results for Nc1c(C(=O)c2ccccc2)sc2nsc(SCCN3CCOCC3)c12 ?
TAAR1 antag: 31.8; OXTR agonist: 48.5*; OXTR potentiate: -21.7; TAAR1 ag: 28.3; V1R ag counter: 49.4*

How did COc1cc(C=C2CCCC(=Cc3ccc(OCC4CO4)c(OC)c3)C2=O)ccc1OCC1CO1 (centres undefined) do in these assays?
TAAR1 antag: 60.9*; TAAR1 ag: 10.6

What do the screens show for `CCOc1ccc(CN(C)C(=O)Cc2c[nH]c3ccccc23)cc1`?
TAAR1 antag: -4.6; TAAR1 ag: 0.4

What do the screens show for `COc1ccc(S(=O)(=O)N(C)CC(=O)NCCc2ccccc2)cc1OC`?
TAAR1 antag: 2.6; OXTR agonist: -1.2; OXTR potentiate: 1.5; TAAR1 ag: 5.9; V1R ag counter: 0.6

Results for CCOc1ccc(S(=O)(=O)Nc2ccc(C(=O)N3CC(C)OC(C)C3)cc2)cc1 (centres undefined) ?
TAAR1 antag: 25.5; OXTR agonist: 34.5*; OXTR potentiate: -18.1; TAAR1 ag: 56.7*; V1R ag counter: 27.3*

Results for COc1ccc(NC(=O)COc2ccccc2)c(OC)c1 ?
TAAR1 antag: -0.3; OXTR agonist: -0.7; OXTR potentiate: -9.6; TAAR1 ag: 8.7; V1R ag counter: 0.6

Results for Cc1ccc(S(=O)(=O)N2[C@@H](c3ccc(Cl)cc3)C(C(=O)O)=CC[C@H]2c2ccc(Cl)cc2)cc1 ?
TAAR1 antag: 54.6*; OXTR agonist: -0.8; OXTR potentiate: -16.1; TAAR1 ag: 1.7; V1R ag counter: -0.1

How did O=C(NCc1ccccc1)C(=O)NCC1OCCN1S(=O)(=O)c1ccc2c(c1)OCCO2 (centres undefined) do in these assays?
TAAR1 antag: -10.7; OXTR agonist: -0.1; OXTR potentiate: -1.6; TAAR1 ag: 0.6; V1R ag counter: 0.1

Results for COc1ccc(-c2ccc3nnc(SCC(=O)N4CCCC4)n3n2)cc1 ?
TAAR1 antag: -17.5; OXTR agonist: -2.0; OXTR potentiate: -3.8; TAAR1 ag: -1.2; V1R ag counter: -0.9

How did COc1ccc(CNC(=O)c2sc(=O)n(Cc3ccc(-c4ccccc4)cc3)c2C)cc1OC do in these assays?
TAAR1 antag: 65.0*; TAAR1 ag: 4.6

Results for O=C(OCn1ncc(Cl)c(Cl)c1=O)c1ccc(F)cc1 ?
OXTR agonist: -2.5; OXTR potentiate: -2.4; V1R ag counter: -0.8

How did COc1ccccc1-c1nnc(SCC(=O)NC2CCCCC2)n1C do in these assays?
TAAR1 antag: -7.9; OXTR agonist: -0.5; OXTR potentiate: -6.2; TAAR1 ag: -4.5; V1R ag counter: -0.6

High-throughput results as filed in PubChem.
